# Measurements from PubChem BioAssay AID493236 (Broad Institute, 2011).
# Inconclusive results are not listed. Calls of active or inactive are those of the source.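 How the source made its calls: active means luminescence cut by more than half of the full-inhibition control window in a dose series; inconclusive means no clear call, values can overlap the other calls; inactive means signal rising instead of falling, or the rest.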
# Tested on: proteasome chymotrypsin-like activity (human)
# Experiment: inhibition of cellular proteasome chymotrypsin-like cleavage – cell-based, U2OS, luminescence, dry powder, set 4, counter-screen for HIF pathway activator project, dose response (AID 493236)
# Conditions: U2OS cells, Proteasome-Glo chymotrypsin luminescence; series mostly up to 38 µM
# Method in brief: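 Times: 24 h plating, 4 h compound, 2 h reagent / System: U2OS cells / Quantity: 2,500 U2OS cells per well / Technique: Proteasome-Glo luminescence / Repeats: each compound tested in duplicate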
row,Structure (SMILES),outcome
1,c1ccc(CCNc2nc(-c3ccccn3)nnc2-c2ccccc2)cc1,inactive
2,COc1ccc(CNc2nc(-c3ccccn3)nnc2-c2ccccc2)cc1,inactive
3,O=C(NCCCO)c1cc(-c2ccccc2)on1,inactive
4,Clc1cccc(CNc2nc(-c3ccccn3)nnc2-c2ccccc2)c1,inactive
5,Oc1ccc(CN2CCC(Cc3ccccc3)CC2)c2cccnc12,inactive
6,c1ccc(-c2nnc(-c3ccccn3)nc2Nc2cnc3ccccc3n2)cc1,inactive
7,OCCCNc1nc(-c2ccccn2)nnc1-c1ccccc1,inactive
8,c1ccc(-c2ccc(CNc3nc(-c4ccccn4)nnc3-c3ccccc3)cc2)cc1,inactive
9,O=C(NCCCCO)c1cc(-c2ccccc2)on1,inactive
10,Cc1ccc(CNc2nc(-c3ccccn3)nnc2-c2ccccc2)cc1C,inactive
11,C[C@H](Nc1nc(-c2ccccn2)nnc1-c1ccccc1)C1CCCCC1,inactive
12,c1ccc(-c2nnc(-c3ccccn3)nc2NCCc2ccccn2)cc1,inactive
13,c1ccc(-c2nnc(-c3ccccn3)nc2NCC2CC2)cc1,inactive
14,Cc1cccc(CNC(=O)c2cc(-c3ccccc3)on2)c1,inactive
15,c1ccc(-c2nnc(-c3ccccn3)nc2N2CCC(C3CCCCC3)C2)cc1 (stereo not given),inactive
16,c1ccc(-c2nnc(-c3ccccn3)nc2NCCN2CCOCC2)cc1,inactive
17,c1ccc(-c2cccc(CNc3nc(-c4ccccn4)nnc3-c3ccccc3)c2)cc1,inactive
18,O=C(NCCCN1CCOCC1)c1cc(-c2ccccc2)on1,inactive
19,c1ccc(-c2nnc(-c3ccccn3)nc2N2CCC(c3ccccc3)C2)cc1 (stereo not given),inactive
20,CCCCNC(=O)c1cc(-c2ccccc2)on1,inactive

row,Structure (SMILES),outcome
1,O=C(c1cc(-c2ccccc2)on1)N1CCC(N2CCOCC2)CC1,inactive
2,O=C(Nc1ccc2ccccc2n1)c1cc(-c2ccccc2)on1,inactive
3,c1ccc(-c2nnc(-c3ccccn3)nc2NCC2CCCCC2)cc1,inactive
4,Oc1ccc(CN2CCc3ccccc3C2)c2cccnc12,inactive
5,O=C(Nc1ncc(-c2ccccc2)o1)c1cc(-c2ccccc2)on1,inactive
6,Cc1ccc(Nc2nc(-c3ccccn3)nnc2-c2ccccc2)cn1,inactive
7,CC(C)(C)CCNc1nc(-c2ccccn2)nnc1-c1ccccc1,inactive
8,c1ccc(-c2nnc(-c3ccccn3)nc2NCC2CCOCC2)cc1,inactive
9,O=C(NCCN1CCOCC1)c1cc(-c2ccccc2)on1,inactive
10,O=C(NCCCn1ccnc1)c1cc(-c2ccccc2)on1,inactive
11,Cc1ccccc1CNc1nc(-c2ccccn2)nnc1-c1ccccc1,inactive
12,CN1CCN(C(=O)c2cc(-c3ccccc3)on2)CC1,inactive
13,C[C@@H](Nc1nc(-c2ccccn2)nnc1-c1ccccc1)c1ccccc1,inactive
14,COc1cccc(CNc2nc(-c3ccccn3)nnc2-c2ccccc2)c1,inactive
15,Cc1cccc(CNc2nc(-c3ccccn3)nnc2-c2ccccc2)c1,inactive
16,Cc1ccc(CNC(=O)c2cc(-c3ccccc3)on2)cc1,inactive
17,COc1ccccc1N1CCN(Cc2ccc(O)c3ncccc23)CC1,inactive
18,OCC1CCN(c2nc(-c3ccccn3)nnc2-c2ccccc2)CC1,inactive
19,Cc1cccc(Nc2nc(-c3ccccn3)nnc2-c2ccccc2)n1,inactive
20,CC1CN(Cc2ccc(O)c3ncccc23)CC(C)O1 (stereo not given),inactive
